Sampled rows, rich in hits. Any-hit rate of the full collection: about 3.4%.
LANA-H2A inh – blockers of LANA interaction with H2A/H2B – biochemical, FP readout, HTS, primary screen | inhibition, % (no concentration beside the values) | hit rate 0.6% among 320,000 | cell-free LANA-H2A/H2B peptide, fluorescence polarization; in the data active = inhibition mostly above about 10%, no sharp cut-off; inactive = mostly below about 6.7%
Target sequence (Q9QR71 whole entry, looked up): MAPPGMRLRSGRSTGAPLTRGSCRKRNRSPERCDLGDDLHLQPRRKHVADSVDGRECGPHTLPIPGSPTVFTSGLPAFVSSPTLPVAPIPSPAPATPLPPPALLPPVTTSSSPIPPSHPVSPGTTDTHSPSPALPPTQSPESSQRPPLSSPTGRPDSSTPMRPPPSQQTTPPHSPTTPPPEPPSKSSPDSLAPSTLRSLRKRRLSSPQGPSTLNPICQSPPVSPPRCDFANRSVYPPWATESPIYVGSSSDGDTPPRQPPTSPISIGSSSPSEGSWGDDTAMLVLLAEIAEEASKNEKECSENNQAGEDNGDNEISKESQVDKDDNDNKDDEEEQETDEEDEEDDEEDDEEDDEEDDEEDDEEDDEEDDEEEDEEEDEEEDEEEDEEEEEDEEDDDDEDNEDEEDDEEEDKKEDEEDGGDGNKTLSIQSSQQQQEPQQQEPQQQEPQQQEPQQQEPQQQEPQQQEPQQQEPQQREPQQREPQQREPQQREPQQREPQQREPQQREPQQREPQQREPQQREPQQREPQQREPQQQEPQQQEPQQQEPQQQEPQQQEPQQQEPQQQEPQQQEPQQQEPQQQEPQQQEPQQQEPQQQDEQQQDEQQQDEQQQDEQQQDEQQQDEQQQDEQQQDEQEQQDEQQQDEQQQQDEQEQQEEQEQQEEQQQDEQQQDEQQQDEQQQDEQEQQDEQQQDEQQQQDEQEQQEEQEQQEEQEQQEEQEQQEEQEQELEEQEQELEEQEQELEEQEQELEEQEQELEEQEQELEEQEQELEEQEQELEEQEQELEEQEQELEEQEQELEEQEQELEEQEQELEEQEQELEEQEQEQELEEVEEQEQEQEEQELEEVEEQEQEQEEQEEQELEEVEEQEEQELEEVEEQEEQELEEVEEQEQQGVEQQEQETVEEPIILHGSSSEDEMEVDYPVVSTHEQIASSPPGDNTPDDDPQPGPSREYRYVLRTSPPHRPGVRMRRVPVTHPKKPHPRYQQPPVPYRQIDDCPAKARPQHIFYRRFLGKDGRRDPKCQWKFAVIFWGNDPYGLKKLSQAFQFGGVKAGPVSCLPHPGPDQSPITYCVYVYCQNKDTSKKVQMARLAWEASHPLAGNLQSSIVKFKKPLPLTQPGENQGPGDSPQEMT
zfTRPN1 agonist – zebrafish TRPN1 channel agonists, primary screen, cell-based, HEK293, calcium fluorescence; activation, % at 3 µM; HEK293 zebrafish TRPN1-YFP, Fluo-8 calcium fluorescence; 100% = response to 87 µM carbachol; hit rate 0.18% among 220,000; transient receptor potential cation channel N1 (TRPN1/NompC), Danio rerio;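 active = activation above its plate's cutoff, the mean activation of test wells on that plate plus 3 SD, cut at about 19% in these data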
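System: zebrafish TRPN1-YFP in HEK293 cells / Dosing: 3 µM single point / Timing: dye loading 1 h at 37 °C, then 30 min room temperature / Signal: Fluo-8 calcium fluorescence, excitation 470-495 nm, emission 515-575 nm / Read-out basis: percent activation from peak over basal fluorescence ratio, control-normalized / Control set: high carbachol 87 µM, low DMSO alone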
TRPML3 ag – human TRPML3 channel agonists, primary screen, cell-based, HEK293 TRPML3-YFP, Fluo-8 calcium fluorescence, 3 µM; Mucolipin-3 (Homo sapiens), Q8TDD5; 100% = the carbachol control signal; activation, % at 3 µM; hit rate 0.29% among 220,000; AID 1448, 2008;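 active = activation above its plate's cutoff, the mean activation of the plate's test wells plus 3 SD, cut at about 12% in these data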
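Test system: HEK293 cells stably carrying human TRPML3-YFP; Doses: single dose, 3 µM final nominal compound, 0.3% DMSO final; Schedule: dye loading 1 h 37 °C then 30 min ambient, 125 s read; Technique: Fluo-8 calcium fluorescence; Benchmarks: high control carbachol 87 µM, low control DMSO.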
TAAR1 antag – human TAAR1 antagonists, primary screen, Fluo-8 calcium fluorescence, CHO RD-HGA16 cells. Trace amine-associated receptor 1 (Homo sapiens), Q96RJ0. antagonist. inhibition, % at 3 µM. hit rate 1.5% among 360,000. AID 624466, 2012;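 active = inhibition above a per-plate cutoff, the mean inhibition of test compounds on that plate plus 3 SD, cut at about 49% in these data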
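Test system – hTAAR1-expressing CHO RD-HGA16 cells, Gα16-coupled · Reagent – β-PEA at EC80 concentration, post-compound challenge · Compound dosing – 3 µM, single point · Timing – 140 s kinetic read after compound, 140 s after agonist · Detection – Fluo-8 intracellular calcium dye fluorescence, real-time kinetic reads · Control set – DMSO and EC80 PEA controls · Repeats – n of 1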
GPR7 antag – GPR7 receptor antagonists, primary screen, cell-based, fluorescence, single concentration; Neuropeptides B/W receptor type 1 (Homo sapiens), P48145; GPR7-expressing cells, fluorescence antagonist assay; inhibition, % at 4.4 µM; hit rate 1.1% among 290,000; AID 1861, 2009; in the data active = inhibition above about 16%, passing the limit was not always enough;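 also: cells stimulated with the agonist NPW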
TAAR1 agonist – human TAAR1 agonists, primary screen, Fluo-8 calcium fluorescence, CHO RD-HGA16 cells; vehicle wells 0%, saturating PEA agonist 100%; activation, % at 3 µM; hit rate 0.99% among 360,000; AID 624467, 2012;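 active = activation above the mean activation of all test compounds in the run plus 3 SD, cut at about 38% in these data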
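Assay system – CHO-derived RD-HGA16 cells with stable Gα16 and human TAAR1 · Compound dosing – one-point dosing at 3 µM (nominal) · Incubation – 17-24 h seeding, 75 min 37 °C dye, 30 min RT · Measured by – kinetic Fluo-8 calcium fluorescence · Control set – DMSO vehicle as 0%, PEA at EC100 as 100% · Repeats – single well for each compound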
Numbers stand for hits; i = inactive; nt = no result given; + = active, no number.

SMILES	LANA-H2A inh	zfTRPN1 agonist	TRPML3 ag	TAAR1 antag	GPR7 antag	TAAR1 agonist
O=C(NN1C(=O)C2C3C=CC(C3)C2C1=O)c1cccc(Cl)c1 (stereo not given)	i	i	i	i	i	i
O=C(N[C@H](Cc1ccccc1)C(=O)N1CCN(c2ncccn2)CC1)[C@H]1O[C@@H](n2ccc(=O)[nH]c2=O)[C@H](O)[C@@H]1O	nt	nt	nt	i	nt	i
COc1ccc(CNC(=O)[C@H](C)N2C(=O)N3CCc4c([nH]c5ccc(OC)cc45)[C@@]3(C)C2=O)cc1	i	nt	nt	i	i	i
Cc1cc(C)cc(NC(=O)c2ccc(CSc3nnc(C)s3)cc2)c1	i	i	i	65.7	i	i
Cc1ccc2nc(-c3ccccc3)cc(C(=O)NNC(=O)c3csc(N4CCOCC4)n3)c2c1	i	nt	nt	56.5	nt	i
c1ccc(COCCc2cn(Cc3ccccc3)c3ccccc23)cc1	nt	nt	nt	i	nt	i
COc1cc(OC)cc(-c2nnc(NC(=O)c3ccc4c(c3)OCCO4)o2)c1	i	nt	nt	i	i	i
O=C(NCCc1ccccc1F)c1cccc2cccnc12	i	nt	nt	i	i	66
CCOC(=O)c1cnc(-n2[nH]c(C)c(Cc3ccccc3)c2=O)[nH]c1=O	i	i	i	i	17	i
O=C(Cn1c2ccccc2c(=O)c2ccccc21)N/N=C/c1ccc(N2CCCC2)c([N+](=O)[O-])c1	+	i	i	i	i	i
CCOC(=O)[C@]12CCC=C1N(Cc1ccc(Cl)cc1Cl)C(=O)[C@H](CC(=O)N1CCOCC1)C2	nt	nt	nt	i	nt	i
S=c1[nH]nc(-c2ccc(Cl)cc2Cl)n1-c1ccc(Cl)cc1	45.4	nt	nt	i	i	i
O=C1NC(=Nc2cccnc2)S/C1=C\c1cccc(F)c1	i	i	i	i	i	i
CCOC(=O)c1c(=O)n(O)c2ccc(OC)cc2[n+]1[O-]	82	i	i	i	i	i
O=C(Nc1ccccn1)c1cccs1	i	i	i	i	i	i
CCOC(=O)Cc1csc(-n2sc3ccccc3c2=O)n1	i	i	i	i	i	i
OC1(c2ccc(Cl)cc2)CCN(Cc2cn[nH]c2-c2ccc(F)cc2)CC1	i	i	i	i	i	41
Cc1cc(C)cc(C(=O)OCC(=O)NCc2cccs2)c1	i	i	i	i	26	i
CC(C)C[C@@H]1COc2cc(N3CCOCC3)ccc2S(=O)(=O)N1	nt	nt	nt	i	nt	i
C[C@]12CC[C@@H]3c4ccc(O)cc4[C@@H](O)C[C@H]3[C@@H]1CC[C@@H]2O	26	i	i	nt	i	nt
COc1cc(/C=C2/SC(=S)N(Cc3ccccc3)C2=O)ccc1O	i	nt	nt	i	i	44
CC(C)(C)c1nc(NC(=O)Nc2ccccc2)sc1Br	i	i	i	i	31.8	i
O=C(NCc1cccs1)c1ccc(CS(=O)Cc2ccc(Cl)cc2)o1 (stereo not given)	nt	nt	nt	i	nt	i
O=C(CNC(=O)C1COc2ccccc2O1)Nc1ccc(F)c(F)c1 (stereo not given)	i	nt	nt	i	nt	i
O=C1Nc2ccccc2N=C(c2ccc3c(c2)OCO3)C1N(C(=O)c1ccnc2ccccc12)c1ccccc1 (stereo not given)	nt	nt	nt	i	nt	i
SMILES	LANA-H2A inh	zfTRPN1 agonist	TRPML3 ag	TAAR1 antag	GPR7 antag	TAAR1 agonist
O=C(NCC(c1cccs1)N1CCOCC1)c1cc(-c2ccc(F)cc2)nc2ccccc12 (stereo not given)	i	i	i	i	19.7	i
COc1ccc(C(=O)Nc2nc3ccccc3c(=O)[nH]2)cc1	40	i	i	i	i	i
Cc1ccc(C(C)C)c(OCCCNCc2cccnc2)c1	i	i	i	i	i	i
CCCCC(=O)N(C)c1c(CC)nc2c(OCC(N)=O)cccn12	nt	nt	nt	i	nt	i
NC(CO)c1csc(NC(=O)Nc2cccc(Cl)c2)n1 (stereo not given)	nt	nt	nt	i	nt	i
CN(C)c1ccc2c(c1[N+](=O)[O-])Cc1ccccc1-2	nt	nt	nt	i	nt	i
Cc1cc(Nc2cc(Cl)cc(Cl)c2)cc(=O)n1-c1cc(Cl)cc(Cl)c1	nt	nt	nt	i	nt	i
COCCNC(=O)/C(C#N)=C\c1ccc(CNS(=O)(=O)c2ccc(C)cc2)o1	i	i	i	i	i	i
O=C(c1cccc(N2C(=O)c3ccccc3C2=O)c1)N1CCCCCC1	i	i	i	i	i	i
CN(CCC#N)C(=O)c1ccc(CNS(=O)(=O)c2ccc(F)cc2)cc1	i	i	i	i	16	i
O=C(COC(=O)CCS(=O)(=O)c1ccc(F)cc1)NC1CCCCC1	i	nt	nt	i	nt	i
CC(NC(=O)C=Cc1ccco1)C(=O)NC(Cc1ccccc1)C(N)=O (stereo not given)	nt	nt	nt	i	nt	i
COc1ccc(-n2c(O)c(/C=N/NS(=O)(=O)c3cc(C)ccc3C)c3ccccc3c2=O)cc1OC	i	i	i	50	i	42
CN(C(=O)c1cccc(NC(=O)Cc2cccc(NC(=O)C3CCN(C(=O)c4ccccc4)CC3)c2)c1)C1CC1	nt	nt	nt	i	nt	i
CCC/C(=C1/c2ccccc2C(=O)N1c1ccccc1)c1ccc2[nH]ccc2c1	i	nt	nt	58	nt	i
COc1ccc(-c2nn(-c3ccccc3)cc2/C=N/NS(=O)(=O)c2ccccc2)cc1	10	i	i	i	i	i
CC(C)COc1ccc(/C(=N/O)c2ccccc2)cc1	i	i	i	i	i	i
Cc1cc(C(=O)COC(=O)CCc2nc3ccccc3s2)c(C)n1C	13	i	i	i	i	i
CCOc1ccc(-n2c(=S)sc3c(=O)[nH]c(SCC(=O)NC4CCCCC4)nc32)cc1	nt	nt	nt	i	nt	i
Fc1ccc2nc(C3CCCCN3Cc3nc(CC4CC4)no3)[nH]c2c1 (stereo not given)	i	i	i	i	19	i
NC(=O)c1ncn([C@@H]2O[C@H](C(=O)N[C@H](Cc3ccccc3)C(=O)O)[C@@H](O)[C@H]2O)n1	nt	nt	nt	i	nt	i
Cc1ccc(-n2sc3cc(F)ccc3c2=O)c(C)c1	nt	nt	nt	i	nt	49
COc1ccc(S(=O)(=O)N2CCOCC2)cc1N=Nc1sc(N)nc1-c1ccccc1	i	i	i	54	i	i
CCN(CC)c1ccc2cc(-c3nc4ccccc4n3C)c(=O)oc2c1	i	i	i	55	17	i
C[C@]12CC[C@@H]3c4cc(O)c(O)cc4CC[C@H]3[C@@H]1CC[C@@H]2O	29	i	i	i	i	i
O=S1(=O)N[C@@H](c2ccccc2)COc2cc(Br)ccc21	nt	nt	nt	i	nt	i
Cc1ccc(C(O)c2ncc(-c3cccc(C(F)(F)F)c3)[nH]2)c(C)c1 (stereo not given)	nt	nt	nt	i	nt	i
